Screening data deposited in PubChem BioAssay by Broad Institute.
SIRT5 inh – inhibitors of human sirtuin-5 desuccinylase; Purified SirT5, succinyl-peptide AMC, trypsin-coupled fluorescence; inhibition, % at 15 µM; hit rate 1.1% among 330,000; AID 652115; in the data active = inhibition above about 15%; inconclusive = no clear call, values can overlap the other calls
ERAP1 inh – blocks human ERAP1 aminopeptidase activity. AID 652197. hit rate 0.15% among 340,000. inhibition, % at 10.7 µM. Q9NZ08. recombinant ERAP1, Leu-AMC fluorescence, 60 min;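 active = mean replicate inhibition of at least 30%, or all replicates individually reaching that 30% level; inactive = mean below 30% and not every replicate reaching it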;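 also: 0% = neutral control wells and 100% = L-leucinethiol positive control wells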
Target sequence (Q9NZ08 whole entry, looked up): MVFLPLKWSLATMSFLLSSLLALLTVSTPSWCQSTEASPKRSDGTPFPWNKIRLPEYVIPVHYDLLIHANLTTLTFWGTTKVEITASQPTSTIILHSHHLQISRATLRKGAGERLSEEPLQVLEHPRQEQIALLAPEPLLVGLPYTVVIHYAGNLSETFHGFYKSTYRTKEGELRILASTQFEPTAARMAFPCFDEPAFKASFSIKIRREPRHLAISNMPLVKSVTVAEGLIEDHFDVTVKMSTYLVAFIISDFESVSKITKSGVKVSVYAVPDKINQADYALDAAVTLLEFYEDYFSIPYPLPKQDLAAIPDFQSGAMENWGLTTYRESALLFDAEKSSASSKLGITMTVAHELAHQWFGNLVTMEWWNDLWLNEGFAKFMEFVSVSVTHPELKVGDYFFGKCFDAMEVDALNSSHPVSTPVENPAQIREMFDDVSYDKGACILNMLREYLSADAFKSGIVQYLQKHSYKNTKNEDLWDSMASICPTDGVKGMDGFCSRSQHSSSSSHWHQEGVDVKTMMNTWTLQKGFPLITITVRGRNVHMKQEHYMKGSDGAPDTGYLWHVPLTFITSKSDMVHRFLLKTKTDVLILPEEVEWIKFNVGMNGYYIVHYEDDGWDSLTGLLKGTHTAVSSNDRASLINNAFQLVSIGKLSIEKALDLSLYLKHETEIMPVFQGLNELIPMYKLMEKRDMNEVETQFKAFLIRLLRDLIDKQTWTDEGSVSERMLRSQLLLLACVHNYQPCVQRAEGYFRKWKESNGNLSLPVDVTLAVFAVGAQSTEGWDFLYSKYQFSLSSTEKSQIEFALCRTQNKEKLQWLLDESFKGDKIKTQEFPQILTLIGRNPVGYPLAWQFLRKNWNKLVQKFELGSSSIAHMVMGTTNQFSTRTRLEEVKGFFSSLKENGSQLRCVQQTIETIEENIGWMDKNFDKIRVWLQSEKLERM
E-sel inducer – induces E-selectin expression in human endothelial cells. P16581. activation, % at 7.58 µM. HUVEC E-selectin immunofluorescence imaging; normalized: neutral wells 0, TNF-alpha wells 100. hit rate 0.37% among 260,000;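 active = mean E-selectin-positive cell signal at least 10% of the positive control, reached in at least 60% of replicates, without over 20% cell loss; inconclusive = no rule given, readout overlaps actives, possibly toxicity-flagged; inactive = the rest, including those meeting only one limit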
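Test system: HUVEC; input: 3,000 HUVEC/well; measured by: immunofluorescence imaging; read-out: % PE-positive cells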
PglD DTNB – inhibitors of Campylobacter jejuni PglD acetyltransferase; purified PglD enzyme, DTNB colorimetric CoA detection; inhibition, % at 12.5 µM; hit rate 0.098% among 360,000; in the data active = inhibition above about 16%, passing the limit was not always enough; inconclusive = no clear call, values can overlap the other calls
DENV2 CPE rescue – protects cells from dengue virus 2 cytopathic effect; DENV2-infected cells, cytopathic effect rescue, plate reader; CPE inhibition, % at 9.99 µM; hit rate 1.7% among 350,000; in the data active = CPE inhibition above about 20%, passing the limit was not always enough; inconclusive = no clear call, values can overlap the other calls; tested in BHK-21 cells;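 also: 0% = median of neutral control wells and 100% = median of positive control wells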
* marks the source's active call; other numbers are inactive results; ? = inconclusive; · = no result given. Rows were chosen to be rich in hits. Some 2.5% of all compounds tested hit in one or more screens of this group.

SMILES | SIRT5 inh | ERAP1 inh | E-sel inducer | PglD DTNB | DENV2 CPE rescue
O=C(c1ccccc1)C(O)(Cc1ccccc1)c1ccccc1 (stereo not drawn) | -2 | · | 0 | -1 | 36*
Cc1cc(C)nc(N2CCN(C(=O)CCC(=O)Nc3nnc(CC(C)C)s3)CC2)n1 | -1 | -1 | · | · | -6
C[C@H]1CN([C@@H](C)CO)C(=O)Cc2cc(NC(=O)Cc3cn(C)c4ccccc34)ccc2O[C@H]1CN(C)Cc1ccc2c(c1)OCO2 | 2 | 3 | · | 0 | 5
CCC(=O)N1CC2(C1)[C@@H](c1ccc(-c3ccccc3OC)cc1)[C@@H](CO)N2C(C)=O | -5 | -2 | 0 | · | 4
CO[C@H]1CN(C)C(=O)c2ccc(NC(=O)NC(C)C)cc2OC[C@H](C)N(C(=O)CC2CC2)C[C@@H]1C | -29 | 4 | 0 | · | -3
COc1ccc2c3c([nH]c2c1)[C@@H](CO)N(C(=O)C1CCOCC1)CC31CN(C)C1 | · | · | 0 | · | 90*
COCCOC(=O)N1C(=O)[C@@]2(c3ccccc31)[C@H](C(=O)N1CCN(c3ncccn3)CC1)[C@H]1C(=O)O[C@H](c3ccccc3)[C@H](c3ccccc3)N1[C@@H]2c1ccccc1OCCO | 16* | 0 | · | -3 | 6
C[C@@H]1CN([C@H](C)CO)C(=O)c2cccc(NC(=O)c3ccc(-c4nccs4)cc3)c2O[C@H]1CN(C)S(C)(=O)=O | -2 | 1 | 2 | 2 | 2
O=C(NCCOc1ccccc1)C1CCC(=O)N(CCc2ccccn2)C1 (stereo not drawn) | 0 | -2 | · | -3 | 2
CCCc1nn2c(=O)cc(CSCC(=O)Nc3ccc(C)cc3)nc2s1 | 36* | -1 | 0 | 5 | 9
C[C@@]12C(=O)N(c3ccc(F)cc3)C(=O)N1[C@@H]1c3ccccc3OC[C@@H]1[C@H]2c1ccccc1 | · | 0 | · | 1 | 21*
C[C@@H]1CN([C@H](C)CO)C(=O)Cc2cc(NC(=O)NC3CCCCC3)ccc2O[C@@H]1CN(C)CC1CC1 | 13 | -1 | -2 | -9 | -7
CO[C@H]1CN(C)C(=O)c2cc(NC(=O)c3ccccc3F)ccc2OC[C@@H](C)NC[C@@H]1C | 26* | 0 | 0 | -6 | -4
COc1ccc(NC(=O)C2C(c3ccc4c(c3)OCO4)=Nc3ccccc3N2C(=O)c2cccc(C(F)(F)F)c2)cc1 (stereo not drawn) | -4 | · | 0 | · | -2
CC(=NCC1CCCO1)C1=C(O)CC(C)(C)CC1=O (stereo not drawn) | · | · | · | -13 | ·
CO[C@@H]1CN(C)C(=O)c2ccc(NC(=O)c3nc4ccccc4s3)cc2OC[C@@H](C)N(Cc2cccnc2)C[C@@H]1C | · | · | 0 | 4 | ·
C[C@H](CO)N1C[C@H](C)[C@H](CN(C)S(=O)(=O)c2ccc(F)cc2)Oc2cc(C#Cc3ccncc3)ccc2S1(=O)=O | 0 | 2 | · | -1 | -8
O=C(CCCN1C(=O)/C(=C/c2ccc3c(c2)OCO3)SC1=S)Nc1ccc(C(=O)O)cc1 | -2 | -2 | 0 | -1 | -5
C[C@H](CO)N1C[C@H](C)[C@H](CN(C)Cc2ccc(C(F)(F)F)cc2)OCCCC[C@H](C)Oc2ccc(NC(=O)Cc3ccccc3)cc2C1=O | 1 | -5 | 0 | -2 | 8
C[C@H]1CN([C@@H](C)CO)C(=O)Cc2cc(NS(=O)(=O)c3ccc(Cl)cc3)ccc2O[C@H]1CN(C)S(=O)(=O)c1ccc(Cl)cc1 | 8 | -3 | 2 | 1 | -3
COc1ccc(CN(C)C[C@@H]2Oc3ccc(NC(=O)CCC(F)(F)F)cc3C(=O)N([C@H](C)CO)C[C@H]2C)cc1 | 29* | 0 | · | 0 | 7
CCN1CCN(CC(=O)Nc2nc3ccc(C)cc3s2)CC1 | 3 | 2 | · | -2 | 25*
C[C@H](O)C#Cc1ccc([C@H]2[C@@H](CO)N3CCCCN(C(=O)c4ccncc4)C[C@@H]23)cc1 | 0 | 5 | 0 | 4 | -9
C[C@@H]1CCCCO[C@H](CN(C)S(=O)(=O)c2ccc(F)cc2)[C@@H](C)CN([C@@H](C)CO)C(=O)c2cc(NC(=O)Cc3ccccc3)ccc2O1 | · | · | 0 | -2 | -14
CCc1ccc(N(CC(=O)O)S(=O)(=O)c2c(C)noc2C)cc1 | · | 0 | 0 | -7 | 0
SMILES | SIRT5 inh | ERAP1 inh | E-sel inducer | PglD DTNB | DENV2 CPE rescue
C[C@@H]1CN([C@H](C)CO)C(=O)c2cc(NS(=O)(=O)c3ccc(F)cc3)ccc2O[C@@H](C)CCCCO[C@H]1CN(C)S(=O)(=O)c1ccc(Cl)cc1 | 0 | 4 | · | -1 | 11
COc1ccc(NC(=O)COc2cccc3c2CCN(Cc2cccnc2)C3=O)cc1 | 17* | 1 | 0 | 0 | ?
C[C@@H]1CN([C@@H](C)CO)C(=O)Cc2cc(NS(=O)(=O)c3ccc(F)cc3)ccc2O[C@@H]1CN(C)C(=O)NC1CCCCC1 | 19* | 0 | 0 | -10 | -8
CC(C)C(=O)Nc1cccc(COc2ccccc2CN(Cc2ccccc2)C(=O)OC(C)(C)C)c1 | 18* | · | 5 | -1 | -2
COc1ccc(-c2cc3ccccc3[nH]2)cc1 | -3 | 0 | · | 1 | 2
CCn1c(=O)cc(SCC(=O)N2CCOCC2)c2ccccc21 | · | · | · | -3 | ·
COc1cccc(N2CC(C(=O)Nc3nnc(SCCC4OCCO4)s3)CC2=O)c1 (stereo not drawn) | -1 | 2 | 0 | 4 | 93*
CCn1cc(C(=O)N(C)c2ccccc2F)c2cc(OC)c(OC)cc2c1=O | -1 | -2 | 0 | -2 | -1
CCCNC(=O)OC1CC2CC1[C@H]1CCCCN1C2=O (stereo partly drawn) | 9 | -1 | 0 | · | 29*
C[C@@H]1CN([C@@H](C)CO)S(=O)(=O)c2ccc(C#C[C@@H](C)O)cc2O[C@@H]1CN(C)Cc1ccc(-c2ccccc2)cc1 | 24* | 2 | 0 | 1 | -2
COc1ccc(OCCCC(=O)Nc2ccc(S(=O)(=O)N3CCOCC3)cc2)cc1 | -1 | -2 | 0 | 0 | -2
C[C@@H]1CN([C@H](C)CO)C(=O)c2cc(-c3ccccc3)cnc2O[C@@H]1CN(C)C(=O)c1cccnc1 | 16* | 0 | 0 | · | 9
O=C(c1ccc(-c2ccc(Cl)cc2)o1)N1CCN(S(=O)(=O)c2cccs2)CC1 | -1 | 1 | · | 1 | 2
C[C@H](NC(=O)C[C@@H]1CC[C@@H]2[C@H](COC[C@H](O)CN2C(=O)Nc2ccccc2)O1)c1ccccc1 | 3 | 1 | 0 | 0 | 34*
CCC(C)c1ccc(NC(=O)C2=CC=CN3CCS(=O)(=O)N=C23)cc1 (stereo not drawn) | 0 | 3 | · | 4 | 8
COCC(=O)N1C[C@H]2CON(C)[C@H]2C[C@H]1c1cccc(-c2ccccc2)c1 | 2 | 2 | 0 | -4 | 34*
C[C@H]1CN([C@@H](C)CO)C(=O)c2cc(NC(=O)Cn3cnnn3)ccc2O[C@@H]1CN(C)Cc1ccccc1 | 0 | 3 | 0 | 1 | 4
COc1ccc(C#Cc2ccc([C@H]3[C@H](CO)N4CCCCN(C(=O)c5ccncc5)C[C@@H]34)cc2)cc1 | 4 | 0 | -1 | -3 | 47*
COc1ccc(OC)c(S(=O)(=O)N/N=C\c2c[nH]c3ccccc23)c1 | 0 | -1 | 3 | -1 | 37*
C/C=C/c1ccc([C@@H]2[C@@H](CO)N3C(=O)CN(Cc4ccccc4)C[C@H]23)cc1 | -6 | -2 | 0 | · | 25*
CN(C)CCCNC(=O)C[C@@H]1CC[C@H]2[C@@H](COC[C@H](O)CN2S(=O)(=O)c2ccccc2)O1 | -1 | -1 | 0 | -2 | 60*
CCc1c(C)c2ccc(O)c(CN3CCCC3)c2oc1=O | -115 | 10 | 0 | -3 | 2
CC(C)(C)OC(=O)C[C@H]1C/C=C\C[C@@H](CC(=O)N[C@@H](CO)Cc2ccccc2)C(=O)NC[C@H](c2ccccc2)OC1=O | 1 | 6 | 1 | -2 | 58*
